Test results from ChEMBL document CHEMBL1152560, “Substituted 2-arylbenzothiazoles as kinase inhibitors: hit-to-lead optimization” (Bioorg Med Chem, 2009).

Experiments:
[1] = biological target: T1, Serine/threonine-protein kinase Chk1 (Homo sapiens) (UniProt O14757); assay: Residual activity of CHK1 at 1 uM by microplate scintillation counting
T1 sequence (whole entry): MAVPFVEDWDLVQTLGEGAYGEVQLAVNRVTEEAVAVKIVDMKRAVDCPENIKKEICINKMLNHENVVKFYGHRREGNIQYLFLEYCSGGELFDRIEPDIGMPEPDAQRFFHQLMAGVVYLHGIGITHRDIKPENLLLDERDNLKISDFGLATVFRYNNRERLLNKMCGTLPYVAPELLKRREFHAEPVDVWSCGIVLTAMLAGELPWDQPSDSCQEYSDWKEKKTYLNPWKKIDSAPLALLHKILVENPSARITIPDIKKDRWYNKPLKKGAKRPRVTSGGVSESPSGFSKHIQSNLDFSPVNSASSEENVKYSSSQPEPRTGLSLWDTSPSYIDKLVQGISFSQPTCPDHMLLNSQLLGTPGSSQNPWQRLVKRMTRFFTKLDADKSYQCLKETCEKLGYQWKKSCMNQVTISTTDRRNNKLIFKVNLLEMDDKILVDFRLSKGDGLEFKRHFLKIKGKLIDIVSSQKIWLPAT

[2] = biological target: Serine/threonine-protein kinase Chk2 (Homo sapiens) (UniProt O96017); assay: Residual activity of CHK2 at 1 uM by microplate scintillation counting
Sequence of Serine/threonine-protein kinase Chk2 (Homo sapiens) (O96017 whole entry): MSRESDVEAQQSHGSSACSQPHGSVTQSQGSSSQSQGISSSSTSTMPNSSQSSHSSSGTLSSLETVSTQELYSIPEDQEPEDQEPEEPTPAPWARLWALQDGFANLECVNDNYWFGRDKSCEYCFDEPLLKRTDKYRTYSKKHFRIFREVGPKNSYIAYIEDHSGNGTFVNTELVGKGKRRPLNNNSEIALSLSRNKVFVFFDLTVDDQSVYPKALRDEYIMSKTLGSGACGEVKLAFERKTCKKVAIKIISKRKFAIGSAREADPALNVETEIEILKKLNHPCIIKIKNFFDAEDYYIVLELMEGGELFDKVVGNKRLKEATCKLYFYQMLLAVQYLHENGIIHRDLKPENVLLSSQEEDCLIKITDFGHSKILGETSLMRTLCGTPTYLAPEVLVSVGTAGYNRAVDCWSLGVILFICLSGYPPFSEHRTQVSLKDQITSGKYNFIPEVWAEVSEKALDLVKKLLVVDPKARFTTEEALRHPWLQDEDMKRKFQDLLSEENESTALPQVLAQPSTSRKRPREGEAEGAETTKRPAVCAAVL

[3] = biological target: Protein-tyrosine kinase 2-beta (Homo sapiens) (UniProt Q14289); assay: Residual activity of PYK2 at 1 uM by microplate scintillation counting
Sequence of Protein-tyrosine kinase 2-beta (Homo sapiens) (Q14289 whole entry, looked up): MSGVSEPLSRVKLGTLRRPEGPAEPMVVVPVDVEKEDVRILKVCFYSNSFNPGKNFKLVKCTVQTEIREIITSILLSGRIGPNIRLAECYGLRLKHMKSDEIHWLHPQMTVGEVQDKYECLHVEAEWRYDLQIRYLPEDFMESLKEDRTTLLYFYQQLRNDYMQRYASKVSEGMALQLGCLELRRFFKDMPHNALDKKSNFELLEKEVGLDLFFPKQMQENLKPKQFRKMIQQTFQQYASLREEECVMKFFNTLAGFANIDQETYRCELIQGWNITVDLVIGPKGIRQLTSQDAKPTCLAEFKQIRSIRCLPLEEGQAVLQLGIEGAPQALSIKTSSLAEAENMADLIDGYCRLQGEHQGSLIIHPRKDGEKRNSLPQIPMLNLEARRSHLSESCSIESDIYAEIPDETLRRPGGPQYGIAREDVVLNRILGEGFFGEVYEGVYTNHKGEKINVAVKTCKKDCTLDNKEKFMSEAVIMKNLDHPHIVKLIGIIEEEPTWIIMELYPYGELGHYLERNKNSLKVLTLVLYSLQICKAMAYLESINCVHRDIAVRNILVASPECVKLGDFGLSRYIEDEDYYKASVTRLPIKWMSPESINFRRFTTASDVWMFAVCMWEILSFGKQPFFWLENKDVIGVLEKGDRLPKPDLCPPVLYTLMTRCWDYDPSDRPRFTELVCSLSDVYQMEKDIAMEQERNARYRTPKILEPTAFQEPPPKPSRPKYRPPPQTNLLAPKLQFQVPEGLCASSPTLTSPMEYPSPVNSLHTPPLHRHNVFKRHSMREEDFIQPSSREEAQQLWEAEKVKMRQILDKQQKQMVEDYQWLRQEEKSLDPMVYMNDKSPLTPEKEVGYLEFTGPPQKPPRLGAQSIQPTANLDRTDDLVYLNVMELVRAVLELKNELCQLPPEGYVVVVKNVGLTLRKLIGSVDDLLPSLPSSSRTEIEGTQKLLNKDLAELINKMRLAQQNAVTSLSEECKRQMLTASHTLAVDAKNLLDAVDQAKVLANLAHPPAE

[4] = biological target: T2, TGF-beta receptor type-1 (Homo sapiens) (UniProt P36897); assay: Residual activity of TGFB-R1 at 1 uM by microplate scintillation counting
T2 sequence (whole entry): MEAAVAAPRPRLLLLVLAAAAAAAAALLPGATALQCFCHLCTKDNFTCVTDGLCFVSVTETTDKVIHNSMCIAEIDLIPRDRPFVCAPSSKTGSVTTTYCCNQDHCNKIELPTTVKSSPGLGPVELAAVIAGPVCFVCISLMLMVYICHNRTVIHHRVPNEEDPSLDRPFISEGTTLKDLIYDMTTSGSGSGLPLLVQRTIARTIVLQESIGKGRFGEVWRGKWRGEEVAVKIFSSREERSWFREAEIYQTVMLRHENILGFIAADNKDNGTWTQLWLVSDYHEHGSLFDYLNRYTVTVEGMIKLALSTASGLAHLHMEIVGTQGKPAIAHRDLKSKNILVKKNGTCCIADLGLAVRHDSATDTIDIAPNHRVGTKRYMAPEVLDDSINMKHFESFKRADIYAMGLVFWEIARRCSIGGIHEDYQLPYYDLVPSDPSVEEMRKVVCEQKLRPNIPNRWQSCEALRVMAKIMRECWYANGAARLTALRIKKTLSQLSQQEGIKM

[5] = biological target: T3, MAP kinase-activated protein kinase 5 (Homo sapiens) (UniProt Q8IW41); assay: Residual activity of MAPKAPK5 at 10 uM by microplate scintillation counting
T3 sequence (whole entry): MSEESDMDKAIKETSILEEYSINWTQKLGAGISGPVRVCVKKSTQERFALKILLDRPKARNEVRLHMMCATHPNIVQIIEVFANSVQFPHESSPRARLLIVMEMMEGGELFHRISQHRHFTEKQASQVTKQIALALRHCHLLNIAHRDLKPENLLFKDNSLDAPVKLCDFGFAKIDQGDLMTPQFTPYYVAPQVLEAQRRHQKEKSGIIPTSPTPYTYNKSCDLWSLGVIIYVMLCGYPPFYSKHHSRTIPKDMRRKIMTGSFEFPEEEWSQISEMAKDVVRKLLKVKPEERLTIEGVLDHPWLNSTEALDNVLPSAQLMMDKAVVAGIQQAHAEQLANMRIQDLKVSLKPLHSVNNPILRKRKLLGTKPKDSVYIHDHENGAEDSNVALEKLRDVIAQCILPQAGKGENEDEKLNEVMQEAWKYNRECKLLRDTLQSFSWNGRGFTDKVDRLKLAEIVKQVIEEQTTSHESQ

[6] = biological target: T4, Serine/threonine-protein kinase Nek2 (Homo sapiens) (UniProt P51955); assay: Residual activity of NEK2 at 0.1 uM by microplate scintillation counting
T4 sequence (whole entry): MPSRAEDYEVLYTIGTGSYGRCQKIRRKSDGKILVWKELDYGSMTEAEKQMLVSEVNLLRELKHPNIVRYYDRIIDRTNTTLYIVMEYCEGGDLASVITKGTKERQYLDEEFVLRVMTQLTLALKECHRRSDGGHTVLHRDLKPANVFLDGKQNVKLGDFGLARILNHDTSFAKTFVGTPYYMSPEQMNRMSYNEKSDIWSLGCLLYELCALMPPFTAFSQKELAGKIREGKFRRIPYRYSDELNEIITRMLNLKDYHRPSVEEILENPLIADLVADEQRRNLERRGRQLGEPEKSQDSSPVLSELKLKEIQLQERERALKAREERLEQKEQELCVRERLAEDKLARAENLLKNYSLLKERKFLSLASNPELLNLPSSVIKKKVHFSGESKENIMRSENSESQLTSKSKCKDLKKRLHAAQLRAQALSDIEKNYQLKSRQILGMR

[7] = Residual activity of PKA at 0.1 uM by microplate scintillation counting
Aurora kinase A = biological target: T5, Aurora kinase A (Homo sapiens, UniProt O14965); assay: Inhibition of Aurora-A by microplate scintillation counting
T5 sequence (O14965 whole entry): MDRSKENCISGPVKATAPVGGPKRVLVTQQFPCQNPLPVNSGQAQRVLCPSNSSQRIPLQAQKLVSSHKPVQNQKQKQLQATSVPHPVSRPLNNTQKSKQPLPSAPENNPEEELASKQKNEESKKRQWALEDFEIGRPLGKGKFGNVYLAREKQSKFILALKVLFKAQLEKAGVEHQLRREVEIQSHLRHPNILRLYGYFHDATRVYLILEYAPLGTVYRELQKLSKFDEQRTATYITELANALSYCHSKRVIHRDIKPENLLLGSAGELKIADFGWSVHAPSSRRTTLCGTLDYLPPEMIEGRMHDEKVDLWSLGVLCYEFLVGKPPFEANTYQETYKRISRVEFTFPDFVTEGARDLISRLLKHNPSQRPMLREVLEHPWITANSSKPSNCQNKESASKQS
In short: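 Substrates: tetra(LRRWSLG) for Aurora A/B; poly(Ala,Glu,Lys,Tyr)6:2:5:1 for PDGFRβ; poly(Glu,Tyr)4:1 for TIE2 and VEGFR2. Stopped with 2% H3PO4.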

| residual activity [1] [%] | residual activity [2] [%] | residual activity [3] [%] | residual activity [4] [%] | residual activity [5] [%] | residual activity [6] [%] | residual activity [7] [%] | IC50 (Aurora kinase A) [nM] | SMILES |
| --- | --- | --- | --- | --- | --- | --- | --- | --- |
| 83 | 75 | 109 | 98 | 109 | 94 | 95 | 170 | COc1cc2c(Oc3ccc(-c4nc5ccccc5s4)cc3)ncnc2cc1OCCCN1CCCC1 |
| 103 | 54 | 97 | 103 | 143 | 95 | 89 | 82 | COc1cc2c(Oc3ccc(-c4nc5ccccc5s4)cc3)ncnc2cc1OCCCN1CCN(C)CC1 |
| 102 | 51 | 105 | 107 | 134 | 90 | 98 | 220 | COc1cc2c(Oc3ccc(-c4nc5ccccc5s4)cc3F)ncnc2cc1OCCCN1CCN(C)CC1 |
